High-throughput results from PubChem.
MrgX1 antag: antagonists of human MrgX1 receptor, primary screen, HEK293 cells, Fluo-4 calcium flux; BAM8-22 antagonism; stronger effect = lower value; 310,000 compounds, 1.3% hits; Mas-related G-protein coupled receptor member X1 (Homo sapiens), Q96LB2; B-score at 10 µM;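 active = calcium-response B-score plate-corrected more than 3 library SD below zero, starting fluorescence within 5 deviations, no agonist response on first addition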;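 note: peak minus trough fluorescence over baseline after final BAM8-22 challenge near maximal dose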
Target sequence (Q96LB2 whole entry, looked up): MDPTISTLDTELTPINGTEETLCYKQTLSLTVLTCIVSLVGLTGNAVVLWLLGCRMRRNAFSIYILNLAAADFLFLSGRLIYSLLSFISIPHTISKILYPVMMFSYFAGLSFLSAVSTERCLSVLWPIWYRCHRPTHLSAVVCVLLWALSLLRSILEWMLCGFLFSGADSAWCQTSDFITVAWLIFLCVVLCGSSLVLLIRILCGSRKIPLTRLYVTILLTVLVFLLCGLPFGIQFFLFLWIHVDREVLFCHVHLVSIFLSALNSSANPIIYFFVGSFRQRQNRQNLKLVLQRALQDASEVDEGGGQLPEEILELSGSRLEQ
MrgX1 allo act: positive allosteric modulators of MrgX1, primary screen, HEK293 cells, Fluo-4 calcium flux | Mas-related G-protein coupled receptor member X1 (Homo sapiens), Q96LB2 | FDSS; stronger effect = higher value | B-score at 10 µM | 310,000 compounds, 0.63% hits | AID 588675, 2011;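 active = plate-corrected calcium response at least 3 library SD above typical, normal starting fluorescence, not activating the receptor alone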;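 note: compound read alongside a low EC10 to EC30 dose of BAM8-22 agonist; peak minus trough fluorescence over baseline measured at the second addition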
RGS4 act: RGS4 potentiators or activators, primary screen, cell-based, HEK293 M3R inducible RGS4, calcium flux | carbachol calcium flux Fluo4; stronger effect = lower value | 310,000 compounds, 0.92% hits | B-score at 10 µM | AID 463111, 2010;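 active = B-score of the integrated calcium signal more than 4 SD below the library mean, with starting fluorescence not abnormally high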;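 note: negative B-score means reduced calcium response which marks RGS4 activation or potentiation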
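Test system: HEK293 cells with stable M3R and inducible RGS4; also added: carbachol at ECmax as muscarinic agonist stimulus; schedule: dye loading 30 min 37 °C, buffer rest 30 min RT; technique: kinetic calcium fluorescence imaging with Fluo4-AM dye, 2 µM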
Lipid droplet: inhibitors of hepatocyte lipid droplet formation, primary screen, imaging, high-throughput imaging, BODIPY stain; 240,000 compounds, 0.4% hits; AML12 mouse hepatocytes, oleate lipid droplets; inhibition, % at 6.5 µM;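 active = lipid droplet intensity inhibited by at least 50%, with more than 500 cells counted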
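Assay system: AML12 hepatocytes (mouse); Probe or stimulus: oleic acid at 100 µM to induce lipid droplet formation; Dosing: compound at 6.5 µM only; Schedule: compound with oleate, overnight; Detection: fluorescence imaging, 20x objective, two fields per well; Measure: % inhibition of lipid droplet signal.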
MrgX1 ag: agonists of human MrgX1 receptor, primary screen, HEK293 cells, Fluo-4 calcium flux; Mas-related G-protein coupled receptor member X1 (Homo sapiens), Q96LB2; Fluo-4 calcium fluorescence, agonist mode; stronger effect = higher value; B-score at 10 µM; 310,000 compounds, 0.44% hits;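 active = calcium response B-score plate-corrected fluorescence ratio at least 3 library SD, with starting fluorescence B-score inside 5 SD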
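Material – MrgX1-expressing HEK293 cells · Input – 15,000 cells seeded per well · Dosing – compound as first of three additions · Times – overnight seeding, then 1 h dark dye loading · Measured by – kinetic Fluo-4 NW fluorescence of intracellular calcium · Read-out – B-scored fluorescence response ratio · Benchmarks – positive and negative control wells on each plate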
RGS4 inh: RGS4 inhibitors, primary screen, cell-based, HEK293 M3R inducible RGS4, calcium flux; Fluo-4 calcium flux; stronger effect = higher value; triggered by carbachol at its EC20; 310,000 compounds, 0.45% hits; Regulator of G-protein signaling 4 (Homo sapiens), P49798; B-score at 10 µM;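 active = B-score, a plate-corrected calcium signal, over three deviations above library mean, with baseline fluorescence within five deviations of library mean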;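 note: RGS4 expression induced by doxycycline in cells with stable M3 receptor; B-score is computed from the integrated fluorescence ratio over baseline after carbachol; higher B-score means a larger calcium signal and so more RGS4 inhibition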
Target sequence (P49798 whole entry, looked up): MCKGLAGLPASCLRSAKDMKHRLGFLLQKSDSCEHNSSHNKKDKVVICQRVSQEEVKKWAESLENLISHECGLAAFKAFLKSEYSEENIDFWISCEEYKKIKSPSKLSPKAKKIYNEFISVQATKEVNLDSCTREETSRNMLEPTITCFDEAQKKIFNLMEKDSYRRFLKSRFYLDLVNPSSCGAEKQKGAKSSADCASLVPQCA
RGS4 block valid: enhanced carbachol calcium response, M3R/RGS4 cells, RGS4 inhibitor project, cell-based, validation screen, HEK293 M3R/RGS4, calcium flux; calcium response, % at 10 µM; carbachol calcium Fluo-4 fluorescence; carbachol added at its EC20; 0 = buffer wells, 100 = carbachol control; 1,700 compounds, 65% hits; shares compounds with RGS4 inh;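 active = duplicate-averaged calcium response above the buffer-only control mean plus 5 SD of those controls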;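 note: integrated fluorescence ratio F max minus min over baseline F0; higher response in RGS4-induced cells means RGS4 inhibition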
RGS4 uninduced: carbachol calcium response in non-induced M3R cells, confirmation, counter-screen for RGS4 inhibitor project, cell-based, HEK293 M3R. shares compounds with RGS4 inh. carbachol calcium Fluo-4; submaximal (EC20) carbachol stimulus; buffer wells 0%, carbachol control wells 100%. 1,900 compounds, 20% hits. activity (percent), % at 10 µM; call rule not given here;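 note: RGS4 induction absent so cells express M3R without RGS4; higher means more calcium signal and flags a non-specific hit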
M3R basal Ca ctr: second counter-screen for RGS4 inhibitors: non-induced cells without carbachol; AID 493001; shares compounds with RGS4 inh; 1,900 compounds, 22% hits; calcium response (agonist-mode artifact), % at 10 µM; HEK293 M3R/RGS4 non-induced, Fluo-4 calcium, no carbachol; normalised: buffer wells 0%, carbachol wells 100%;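 active = duplicate-averaged calcium rise in uninduced cells above buffer wells' mean plus 5 SD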
* hit, by the source's call; i = inactive; nt = not tested or not shown. This is a sample that favours compounds with a hit; in the whole collection about 3.8% have one here.

SMILES	MrgX1 antag	MrgX1 allo act	RGS4 act	Lipid droplet	MrgX1 ag	RGS4 inh	RGS4 block valid	RGS4 uninduced	M3R basal Ca ctr
Cc1ccc(Nc2nc(N)nc(CN3CCN(c4ccccc4)CC3)n2)cc1Cl	i	i	i	-11	i	6.6*	14%*	i	i
CC1C/C(=C/c2ccncc2)C(=O)/C(=C/c2ccncc2)C1 (stereo not drawn)	i	8*	i	-10	i	28*	120%*	i	7.5%*
O=Nc1c(O)n(Cc2ccc(Cl)cc2Cl)c2ccccc12	i	i	i	nt	i	6.6*	5.5%*	i	i
CCCCn1c(N)c(N(CCC(C)C)C(=O)CN2C(=O)C3CCCCC3C2=O)c(=O)[nH]c1=O (stereo not drawn)	i	i	i	9	i	i	nt	nt	nt
CC1(C)Cc2c(sc(NC(=O)c3ccc(C(=O)c4ccccc4)cc3)c2C#N)C(C)(C)N1	i	i	i	-14	i	i	nt	nt	nt
O=C(CC1C(=O)NCCN1C(=O)Nc1ccc(F)cc1)Nc1ccc(F)cc1 (stereo not drawn)	i	i	i	5	i	i	nt	i	i
Cn1nnnc1SCCNCc1ccccc1OCc1ccc(F)cc1	i	i	i	3	i	i	nt	nt	nt
CNC(=O)COc1ccc(S(=O)(=O)Nc2ccc(C)cc2)cc1	i	i	i	-1	i	i	nt	nt	nt
Cc1ccc(S(=O)(=O)n2nc(-c3ccco3)nc2N)cc1	i	i	i	-14	i	i	nt	nt	nt
O=c1[nH]c(-c2ccccc2Cl)nc2c1sc(=S)n2-c1ccccc1	nt	nt	i	6	nt	5.1*	12%*	i	i
CC(=O)N/N=c1\sc2ccccc2n1C	i	i	i	-2	i	i	nt	nt	nt
CCCCC1=CC2=C(c3ccco3)C(=O)C(C)(OC(=O)c3ccc(OC)cc3)C(=O)C2=CN1C1CC1 (stereo not drawn)	i	i	i	-14	i	9.3*	5.5%*	i	i
Cc1ccc(-c2ccc(/C=N\NC(=O)C3C(=O)NCC3c3ccccc3)o2)cc1Cl (stereo not drawn)	i	i	i	-33	i	i	nt	i	i
CC(C)c1ccc(/C=C2\SC(=O)N(CC(=O)NC3C=CS(=O)(=O)C3)C2=O)cc1 (stereo not drawn)	i	i	i	-30	i	i	nt	nt	nt
Cn1c(-c2c(N)n(CCCc3ccccc3)c3nc4ccccc4nc23)nc2ccccc21	nt	nt	i	nt	nt	i	nt	nt	nt
COc1ccc(Cn2c(=O)c3[nH]cnc3n(-c3ccccc3C)c2=O)cc1	i	i	i	nt	i	7.8*	15%*	38%*	i
N#Cc1c(N2CCN(C(=O)c3ccccc3Cl)CC2)nc(-c2ccccc2)c2c1CCCC2	i	i	i	nt	i	i	nt	nt	nt
